From ChEMBL document CHEMBL1138529, “Efficacy, pharmacokinetics, and metabolism of tetrahydroquinoline inhibitors of Plasmodium falciparum protein farnesyltransferase” (Antimicrob Agents Chemother, 2007)
Active and inactive are the calls of the source.

Experiments:
Plasmodium berghei = test: Antiplasmodial activity as reduced parasitaemia against Plasmodium berghei NK65 infected Sprague-Dawley rat at 50 mg/kg every 8 hrs peroral dose for 3 days
[1] = target: 5-hydroxytryptamine receptor 2A (Homo sapiens) (UniProt P28223); test: Inhibition of 5HT2A receptor at 10 uM
In short: (§1)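 Radioligand displacement screen by a contractor across 50 receptors, ion channels and transporters, test compound at 10 μM; decrease in specific ligand binding expressed as percentage, with >50% decrease taken as significant.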

Rattus norvegicus [2] = test: Toxicity in Plasmodium berghei NK65 infected Sprague-Dawley rat assessed as effect on electrolyte levels at 50 mg/kg, perorally administered every 12 hrs for 3 days; assay type: organism-based; design: dose 50 mg/kg, route oral; settings: in vivo, po
In short: (§2)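 Female Sprague-Dawley rats, 10-12 weeks, n = 3 per schedule. Dosed 50 mg/kg by oral gavage every 8 h or every 12 h for 72 h. At the end of dosing, blood was sent to a clinical laboratory for complete blood counts, white cell differentials, electrolytes, glucose, renal function, liver enzymes and cholesterol.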

Rattus norvegicus [3] = test: Toxicity in Plasmodium berghei NK65 infected Sprague-Dawley rat assessed as effect on white blood cell differentials at 50 mg/kg, perorally administered every 12 hrs for 3 days; assay type: organism-based; design: dose 50 mg/kg, route oral; settings: in vivo, po
In short: as §2

[4] = target: Sodium-dependent noradrenaline transporter (Homo sapiens) (UniProt P23975); test: Inhibition of NET at 10 uM
In short: as §1

Rattus norvegicus [5] = test: Toxicity in Plasmodium berghei NK65 infected Sprague-Dawley rat assessed as effect on blood counts at 50 mg/kg, perorally administered every 12 hrs for 3 days; assay type: organism-based; design: dose 50 mg/kg, route oral; settings: in vivo, po
In short: as §2

[6] = target: Adenosine receptor A3 (Homo sapiens) (UniProt P0DMS8); test: Inhibition of adenosine A3 receptor at 10 uM
In short: as §1

[7] = target: Neurotensin receptor type 1 (Homo sapiens) (UniProt P30989); test: Inhibition of NTS1 receptor at 10 uM
In short: as §1

[8] = target: C-X-C chemokine receptor type 2 (Homo sapiens) (UniProt P25025); test: Inhibition of CXCR2 receptor at 10 uM
In short: as §1

[9] = target: Mu-type opioid receptor (Homo sapiens) (UniProt P35372); test: Inhibition of mu opioid receptor at 10 uM
In short: (§3)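 Radioligand displacement at a contract lab across a panel of 50 receptors, ion channels and transporters, single test concentration 10 μM; loss of specific ligand binding reported as percent, with >50% decrease counted as significant.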

[10] = AUC in Sprague-Dawley rat at 50 mg/kg, po; assay type: ADME, organism-based; design: dose 50 mg/kg, route oral; settings: plasma
In short: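 Three female BALB/c mice (lines for mice, 8–10 weeks) or three female Sprague-Dawley rats (10–12 weeks) per group; 50 mg/kg oral gavage in 3% EtOH-7% Tween 80-90% normal saline. Plasma sampled at set times (tail bleed in mice, saphenous vein in rats), extracted with acetonitrile plus internal standard, quantified by LC/MS; AUC as mean of three animals.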

[11] = Metabolic stability in rat liver microsomes; assay type: ADME, Microsome
In short: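 Pooled female liver microsomes at 0.5 mg/ml in 0.1 M potassium phosphate pH 7.4, 3 mM MgCl2, 1 mM EDTA, with NADPH regenerating system (1 mM NADP+, 5 mM glucose-6-phosphate, 1 U/ml G6PDH). Preincubated 10 min at 37°C, then compound added to 1 μM final. Time points quenched with 3 volumes acetonitrile plus internal standard; parent quantified by LC/MS; half-life reported.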

[12] = target: Muscarinic acetylcholine receptor M2 (Homo sapiens) (UniProt P08172); test: Inhibition of muscarinic M2 receptor at 10 uM
In short: as §3

[13] = Inhibition of dopamine GABA receptor at 10 uM
In short: (§4)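 Radioligand displacement screen at a 10 μM test concentration, run by a contract lab across a panel of 50 receptors, pharmacologically active ion channels and transporters. The read-out is the decrease in specific radiolabeled ligand binding, expressed as a percentage. A decrease above 50% was considered significant.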

Rattus norvegicus [14] = test: Toxicity in Plasmodium berghei NK65 infected Sprague-Dawley rat assessed as effect on liver enzyme levels at 50 mg/kg, perorally administered every 12 hrs for 3 days; assay type: organism-based; design: dose 50 mg/kg, route oral; settings: in vivo, po, in the assay text read “every 8 hrs” for “every 12 hrs”
In short: as §2

Salmonella typhimurium [15] = test: Genotoxicity in Salmonella enterica serovar Typhimurium TA98 assessed as increase in number of revertants in presence of rat liver S9 fraction by Ames test; assay type: toxicity, organism-based; settings: salmonella enterica subsp. enterica serovar typhimurium
In short: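 Liquid-culture Ames assay run by a contractor: S. Typhimurium TA98 and TA100 exposed for 96 h in histidine-free medium, with and without rat liver S9, at 5, 10, 50 and 100 μM (plus higher concentrations); growth read spectrophotometrically by pH-indicator colour change. Parallel bacterial cytotoxicity assay at same concentrations.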

Salmonella typhimurium [16] = test: Toxicity against Salmonella enterica serovar Typhimurium TA100; assay type: organism-based, Salmonella enterica subsp. enterica serovar Typhimurium; settings: in vivo
In short: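 Ames fluctuation test in S. Typhimurium TA98 (frameshift) and TA100 (base substitution), with and without rat liver S9. Tested at 5, 10, 50 and 100 μM plus higher concentrations, 48 wells each, in histidine-free liquid medium for 96 h. Growth read spectrophotometrically by pH-indicator color change. Bacterial cytotoxicity assayed in parallel at the same concentrations.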

Rattus norvegicus [17] = test: Toxicity in Plasmodium berghei NK65 infected Sprague-Dawley rat assessed as effect on electrolyte levels at 50 mg/kg, perorally administered every 8 hrs for 3 days; assay type: organism-based; design: dose 50 mg/kg, route oral; settings: in vivo, po
In short: as §2

Rattus norvegicus [18] = test: Toxicity in Plasmodium berghei NK65 infected Sprague-Dawley rat assessed as effect on white blood cell differentials at 50 mg/kg, perorally administered every 8 hrs for 3 days; assay type: organism-based; design: dose 50 mg/kg, route oral; settings: in vivo, po
In short: as §2

[19] = Inhibition of somatostatin receptor at 10 uM
In short: as §4

[20] = target: 5-hydroxytryptamine receptor 5A (Homo sapiens) (UniProt P47898); test: Inhibition of 5HT5A receptor at 10 uM
In short: as §1

Plasmodium falciparum = test: Antiplasmodial activity against chloroquine-sensitive Plasmodium falciparum 3D7 by [3H]hypoxanthine uptake; assay type: functional; settings: read-out: ED50 (the source's name)
In short: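 Asynchronous cultures at 0.5% parasitemia and 0.5% hematocrit in RPMI 1640 with 20% heat-inactivated human A+ plasma, exposed to serially diluted inhibitor (top final 5 μM, from DMSO stock) under 5% CO2/5% O2/90% N2 at 37°C for 48 h. [3H]hypoxanthine was then added for 24 h and harvested counts were background-subtracted against DMSO-only controls. ED50 came from linear regression, as the mean of duplicates.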

[21] = target: Histamine H2 receptor (Homo sapiens) (UniProt P25021); test: Inhibition of histamine H2 receptor at 10 uM
In short: as §3

[22] = AUC in Sprague-Dawley rat at 2 mg/kg, iv; assay type: ADME, organism-based; design: dose 2 mg/kg, route intravenous; settings: plasma
In short: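 Three female Sprague-Dawley rats per group (10–12 weeks), jugular-vein catheterized; 2 mg/kg in 3% EtOH-7% Tween 80-90% normal saline given through the catheter. Plasma drawn from the catheter at set times, acetonitrile extraction with internal standard, LC/MS quantification.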

[23] = target: 5-hydroxytryptamine receptor 3A (Homo sapiens) (UniProt P46098); test: Inhibition of 5HT3 receptor at 10 uM
In short: as §1

Rattus norvegicus [24] = test: Toxicity in Plasmodium berghei NK65 infected Sprague-Dawley rat assessed as effect on renal function at 50 mg/kg, perorally administered every 8 hrs for 3 days; assay type: organism-based; design: dose 50 mg/kg, route oral; settings: in vivo, po
In short: as §2

[25] = target: Type-1 angiotensin II receptor (Homo sapiens) (UniProt P30556); test: Inhibition of angiotensin AT1 receptor at 10 uM
In short: as §3

[26] = target: C-C chemokine receptor type 1 (Homo sapiens) (UniProt P32246); test: Inhibition of CCR1 receptor at 10 uM
In short: as §1

Sequence of Mu-type opioid receptor (Homo sapiens) (P35372 whole entry): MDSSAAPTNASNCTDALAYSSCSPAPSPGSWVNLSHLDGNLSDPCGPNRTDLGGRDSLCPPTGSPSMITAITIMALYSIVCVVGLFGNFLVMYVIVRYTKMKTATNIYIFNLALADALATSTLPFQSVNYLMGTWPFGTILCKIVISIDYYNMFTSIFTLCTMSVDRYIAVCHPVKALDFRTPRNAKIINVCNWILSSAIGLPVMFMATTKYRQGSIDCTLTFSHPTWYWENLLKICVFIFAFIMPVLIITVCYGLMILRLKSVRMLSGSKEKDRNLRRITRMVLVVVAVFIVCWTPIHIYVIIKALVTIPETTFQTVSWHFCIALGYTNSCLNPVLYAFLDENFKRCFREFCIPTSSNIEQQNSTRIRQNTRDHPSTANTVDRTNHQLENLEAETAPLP
Sequence of 5-hydroxytryptamine receptor 2A (Homo sapiens) (P28223 whole entry): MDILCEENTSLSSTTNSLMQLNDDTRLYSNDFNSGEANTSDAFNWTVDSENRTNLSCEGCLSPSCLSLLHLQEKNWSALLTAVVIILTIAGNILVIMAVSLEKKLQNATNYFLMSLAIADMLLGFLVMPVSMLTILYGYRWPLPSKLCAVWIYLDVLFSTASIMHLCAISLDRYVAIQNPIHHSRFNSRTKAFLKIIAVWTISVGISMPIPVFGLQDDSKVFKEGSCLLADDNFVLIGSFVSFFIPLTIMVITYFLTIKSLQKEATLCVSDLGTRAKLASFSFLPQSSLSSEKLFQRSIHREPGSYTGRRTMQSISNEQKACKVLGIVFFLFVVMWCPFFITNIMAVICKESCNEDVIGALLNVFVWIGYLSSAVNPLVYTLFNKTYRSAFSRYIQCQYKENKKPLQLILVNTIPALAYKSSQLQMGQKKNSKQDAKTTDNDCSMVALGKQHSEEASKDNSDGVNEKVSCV
Sequence of Sodium-dependent noradrenaline transporter (Homo sapiens) (P23975 whole entry): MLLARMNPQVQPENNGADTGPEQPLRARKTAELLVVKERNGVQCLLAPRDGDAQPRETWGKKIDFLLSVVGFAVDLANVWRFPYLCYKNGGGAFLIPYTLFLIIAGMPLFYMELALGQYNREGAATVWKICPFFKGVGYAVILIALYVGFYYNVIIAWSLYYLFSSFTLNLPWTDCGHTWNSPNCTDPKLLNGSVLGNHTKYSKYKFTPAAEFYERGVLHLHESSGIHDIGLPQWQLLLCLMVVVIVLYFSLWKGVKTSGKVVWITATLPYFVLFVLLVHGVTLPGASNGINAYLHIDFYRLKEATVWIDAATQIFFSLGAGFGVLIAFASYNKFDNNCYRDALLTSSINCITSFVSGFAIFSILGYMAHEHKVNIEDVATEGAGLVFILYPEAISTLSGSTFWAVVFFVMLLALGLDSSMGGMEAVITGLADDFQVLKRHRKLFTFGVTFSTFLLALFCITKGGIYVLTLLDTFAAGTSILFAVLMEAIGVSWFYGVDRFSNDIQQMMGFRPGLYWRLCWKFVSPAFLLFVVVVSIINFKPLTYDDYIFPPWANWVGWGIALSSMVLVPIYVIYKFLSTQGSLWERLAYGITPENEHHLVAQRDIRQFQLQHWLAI
Sequence of Muscarinic acetylcholine receptor M2 (Homo sapiens) (P08172 whole entry): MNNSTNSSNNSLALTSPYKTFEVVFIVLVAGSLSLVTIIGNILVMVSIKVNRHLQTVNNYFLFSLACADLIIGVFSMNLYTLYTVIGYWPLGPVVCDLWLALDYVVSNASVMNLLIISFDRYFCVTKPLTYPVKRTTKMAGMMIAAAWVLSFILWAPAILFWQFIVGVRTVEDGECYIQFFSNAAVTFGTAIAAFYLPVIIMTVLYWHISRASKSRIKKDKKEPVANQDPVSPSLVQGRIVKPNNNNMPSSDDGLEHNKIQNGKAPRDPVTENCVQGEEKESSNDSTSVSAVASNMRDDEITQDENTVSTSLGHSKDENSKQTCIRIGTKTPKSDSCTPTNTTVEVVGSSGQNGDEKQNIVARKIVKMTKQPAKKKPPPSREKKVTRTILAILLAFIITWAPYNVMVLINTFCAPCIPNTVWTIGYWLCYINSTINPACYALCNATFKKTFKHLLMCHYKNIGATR
Sequence of Type-1 angiotensin II receptor (Homo sapiens) (P30556 whole entry): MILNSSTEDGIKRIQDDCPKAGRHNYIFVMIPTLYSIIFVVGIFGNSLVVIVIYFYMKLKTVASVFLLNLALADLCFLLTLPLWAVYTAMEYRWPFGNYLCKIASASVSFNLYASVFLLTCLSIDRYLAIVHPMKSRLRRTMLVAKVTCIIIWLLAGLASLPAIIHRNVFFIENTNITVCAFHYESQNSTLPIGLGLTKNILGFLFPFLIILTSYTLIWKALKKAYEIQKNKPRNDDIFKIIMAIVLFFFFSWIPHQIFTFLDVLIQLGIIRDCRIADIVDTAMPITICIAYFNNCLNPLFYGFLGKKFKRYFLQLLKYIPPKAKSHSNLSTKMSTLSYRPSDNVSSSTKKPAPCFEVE
Sequence of 5-hydroxytryptamine receptor 5A (Homo sapiens) (P47898 whole entry): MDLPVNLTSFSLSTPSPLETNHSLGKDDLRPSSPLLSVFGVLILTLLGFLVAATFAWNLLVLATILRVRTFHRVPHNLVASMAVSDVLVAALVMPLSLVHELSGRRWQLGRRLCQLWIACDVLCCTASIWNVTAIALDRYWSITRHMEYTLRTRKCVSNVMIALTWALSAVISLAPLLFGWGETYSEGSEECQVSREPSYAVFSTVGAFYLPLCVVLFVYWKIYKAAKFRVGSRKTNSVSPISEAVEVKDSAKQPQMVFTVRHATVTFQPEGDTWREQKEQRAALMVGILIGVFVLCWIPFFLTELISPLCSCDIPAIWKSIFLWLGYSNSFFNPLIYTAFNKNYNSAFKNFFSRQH
Sequence of Histamine H2 receptor (Homo sapiens) (P25021 whole entry): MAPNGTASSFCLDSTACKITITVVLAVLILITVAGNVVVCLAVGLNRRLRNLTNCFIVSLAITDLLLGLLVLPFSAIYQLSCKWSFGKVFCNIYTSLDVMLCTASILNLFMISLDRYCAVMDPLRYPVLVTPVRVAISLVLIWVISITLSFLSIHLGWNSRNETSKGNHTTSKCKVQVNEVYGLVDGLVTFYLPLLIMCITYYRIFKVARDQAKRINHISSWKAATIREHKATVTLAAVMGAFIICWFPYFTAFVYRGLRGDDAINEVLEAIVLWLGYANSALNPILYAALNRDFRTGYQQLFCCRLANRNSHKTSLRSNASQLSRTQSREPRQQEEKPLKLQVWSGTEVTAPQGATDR
Sequence of C-X-C chemokine receptor type 2 (Homo sapiens) (P25025 whole entry): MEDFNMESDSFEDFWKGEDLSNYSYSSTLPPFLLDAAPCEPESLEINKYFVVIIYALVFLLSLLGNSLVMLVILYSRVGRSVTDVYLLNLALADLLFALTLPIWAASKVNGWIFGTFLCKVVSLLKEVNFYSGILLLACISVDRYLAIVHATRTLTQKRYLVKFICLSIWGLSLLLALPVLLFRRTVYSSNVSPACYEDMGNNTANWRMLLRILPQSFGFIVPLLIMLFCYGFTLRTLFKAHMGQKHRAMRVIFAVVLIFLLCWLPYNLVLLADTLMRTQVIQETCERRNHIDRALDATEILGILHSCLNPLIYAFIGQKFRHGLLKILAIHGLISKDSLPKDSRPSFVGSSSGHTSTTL
Sequence of Adenosine receptor A3 (Homo sapiens) (P0DMS8 whole entry): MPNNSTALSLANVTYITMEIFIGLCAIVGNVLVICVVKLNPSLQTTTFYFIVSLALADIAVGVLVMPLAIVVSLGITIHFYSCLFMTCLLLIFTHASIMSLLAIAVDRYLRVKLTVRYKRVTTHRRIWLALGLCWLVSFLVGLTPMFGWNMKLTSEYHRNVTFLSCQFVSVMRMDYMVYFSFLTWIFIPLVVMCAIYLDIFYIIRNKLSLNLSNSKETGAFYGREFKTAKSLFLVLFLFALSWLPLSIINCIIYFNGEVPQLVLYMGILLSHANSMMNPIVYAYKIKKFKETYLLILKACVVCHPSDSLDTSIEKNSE
Sequence of 5-hydroxytryptamine receptor 3A (Homo sapiens) (P46098 whole entry): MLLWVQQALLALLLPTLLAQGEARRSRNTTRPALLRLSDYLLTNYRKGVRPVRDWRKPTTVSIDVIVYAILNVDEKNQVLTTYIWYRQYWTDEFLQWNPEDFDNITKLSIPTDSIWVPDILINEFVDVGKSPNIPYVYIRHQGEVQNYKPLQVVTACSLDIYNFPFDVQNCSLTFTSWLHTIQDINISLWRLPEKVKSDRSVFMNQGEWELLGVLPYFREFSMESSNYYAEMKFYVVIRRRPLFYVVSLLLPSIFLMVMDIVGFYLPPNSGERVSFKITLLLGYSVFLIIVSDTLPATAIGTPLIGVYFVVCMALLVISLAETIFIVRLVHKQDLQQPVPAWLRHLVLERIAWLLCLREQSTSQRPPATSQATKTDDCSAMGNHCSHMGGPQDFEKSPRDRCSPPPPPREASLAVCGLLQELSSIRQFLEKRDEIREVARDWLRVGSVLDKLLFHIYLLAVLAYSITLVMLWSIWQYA
Sequence of C-C chemokine receptor type 1 (Homo sapiens) (P32246 whole entry): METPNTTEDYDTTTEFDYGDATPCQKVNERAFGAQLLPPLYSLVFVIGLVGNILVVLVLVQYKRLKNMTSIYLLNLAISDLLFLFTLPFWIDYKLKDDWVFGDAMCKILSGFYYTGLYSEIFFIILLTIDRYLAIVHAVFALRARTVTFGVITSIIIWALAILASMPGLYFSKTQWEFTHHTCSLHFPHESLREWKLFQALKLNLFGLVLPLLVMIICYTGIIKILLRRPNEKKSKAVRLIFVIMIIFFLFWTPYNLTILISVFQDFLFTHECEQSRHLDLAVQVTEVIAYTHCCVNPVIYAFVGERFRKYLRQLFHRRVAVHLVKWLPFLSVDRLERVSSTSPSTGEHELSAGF

COC(=O)N1CCC(CN(C2Cc3cc(C#N)ccc3N(Cc3cncn3C)C2)S(=O)(=O)c2ccccn2)CC1 (stereo not drawn)
active: Activity (Plasmodium berghei)
10.9 µM·h: AUC [10]
0.533 µM·h: AUC [22]
77%: inhibition [12]
14 min: half-life [11]
0.016 µM: EC50 (Plasmodium falciparum)
Non-toxic: Activity (Rattus norvegicus [2]) | Activity (Rattus norvegicus [3]) | Activity (Rattus norvegicus [5]) | Activity (Rattus norvegicus [14]) | Activity (Salmonella typhimurium [15]) | Activity (Salmonella typhimurium [16]) | Activity (Rattus norvegicus [17]) | Activity (Rattus norvegicus [18]) | Activity (Rattus norvegicus [24])
inactive: inhibition [1] | inhibition [4] | inhibition [6] | inhibition [7] | inhibition [8] | inhibition [9] | inhibition [13] | inhibition [19] | inhibition [20] | inhibition [21] | inhibition [23] | inhibition [25] | inhibition [26]
